The source made the active and inactive calls. The rule behind the calls is not given here.
Tests used:
[1] = Cytotoxicity against human K562/A02 cells assessed as cell viability at 1.0 uM after 48 hrs by MTT assay (reference value: >99%); assay type: cell-based; details: read-out: Activity
K562 = assay: Cytotoxicity against human K562 cells assessed as suppression of cell viability after 48 hrs by MTT assay; assay type: cell-based; details: K562, 48 h
Procedure, shortened: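 MTT assay on HUVEC, K562 or K562/A02 cells seeded at 1×10^4 cells per well, using serial compound concentrations. Formazan was dissolved in DMSO and read at 490 nm. IC50 was obtained from log dose–response curves, mean ± SD of three independent tests.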

[2] = Inhibition of P-gp in human K562/A02 cells assessed as potentiation of doxorubicin-induced cytotoxicity by measuring fold reduction in doxorubicin IC50 after 48 hrs by MTT assay relative to doxorubicin alone; assay type: cell-based; details: K562/A02, 48 h
Procedure, shortened: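 K562/A02 cells (1×10^4 cells per well) were exposed to a DOX concentration series, alone or with modulator at 1.0 μM, for 48 h. Viability was read by MTT at 490 nm. Reversal fold = DOX IC50 without inhibitor / DOX IC50 with inhibitor, mean ± SD of three tests.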

[3] = Selective index, ratio of IC50 for human K562 cells to EC50 for inhibition of P-gp in human K562/A02 cells assessed as potentiation of doxorubicin-induced cytotoxicity
Procedure, shortened: (§1)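 Reversal EC50 is the modulator concentration that halves the DOX IC50 in K562/A02 cells, from % DOX IC50 plotted against log modulator concentration. The index divides the MTT IC50 in K562, K562/A02 or HUVEC cells by this EC50.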

[4] = Selective index, ratio of IC50 for human K562/A02 cells to EC50 for inhibition of P-gp in human K562/A02 cells assessed as potentiation of doxorubicin-induced cytotoxicity; procedure, shortened: as §1
[5] = Selectivity index, ratio of IC50 for HUVEC to EC50 for inhibition of P-gp in human K562/A02 cells assessed as potentiation of doxorubicin-induced cytotoxicity; procedure, shortened: as §1
Homo sapiens [6] = organism: Homo sapiens; assay: Inhibition of P-gp in human K562/A02 cells assessed as potentiation of paclitaxel-induced cytotoxicity at 1.0 uM after 48 hrs by MTT assay; assay type: cell-based
Procedure, shortened: (§2)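 K562/A02 cells were exposed for 48 h to DNR, PTX, VLB or CTX at 0, 0.313–20 μM, with or without modulator at 1.0 μM. Viability was measured by MTT at 490 nm, mean ± SD of three independent tests.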

K562/A02 [7] = assay: Potentiation of cyclophosphamide-induced cytotoxicity against human K562/A02 cells at 1.0 uM after 48 hrs by MTT assay; assay type: functional, cell-based; procedure, shortened: as §2
Homo sapiens [8] = organism: Homo sapiens; assay: Inhibition of P-gp in human K562/A02 cells assessed as accumulation of doxorubicin at 0.1 uM to 5.0 uM after 150 mins by fluorescence spectrophotometric analysis; assay type: cell-based
Procedure, shortened: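 K562/A02 cells (4×10^5) were incubated 150 min at 37 °C with 20.0 μM DOX plus modulator at various concentrations, with 0.1% DMSO as negative control. Cells were washed with cold PBS and lysed in HCl/Triton X-100/isopropanol. DOX fluorescence was read at ex 460 / em 587 nm. Mean ± SD, n = 3.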

Homo sapiens [9] = organism: Homo sapiens; assay: Inhibition of P-gp mediated efflux in human K562/A02 cells assessed as intracellular Rh123 accumulation at 1.0 uM measure up to 90 mins by flow cytometric analysis; assay type: cell-based
Procedure, shortened: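 K562/A02 cells were loaded with 5 μM Rh123 for 90 min at 37 °C and washed three times. They were then incubated with or without modulator at 37 °C for 5, 10, 25, 30, 60 and 90 min. Retained Rh123 MFI per 10000 cells was measured by flow cytometry. 0.1% DMSO negative control, n = 3.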

K562/A02 [10] = assay: Effect on ABCB1 expression in human K562/A02 cells at 0.1 uM to 2.0 uM after 72 hrs by Western blot analysis; assay type: functional, cell-based
Procedure, shortened: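 K562/A02 cells were treated 72 h with compound at 0.1, 0.5 or 2.0 μM and lysed in RIPA/PMSF. Lysate (100 μg) was run on gradient SDS-PAGE and probed with anti-ABCB1, with β-tubulin loading control and ECL detection. Expression is given as the ABCB1/β-tubulin band-intensity ratio.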

[11] = Inhibition of CYP3A4 in rat liver microsomes assessed as decrease in 6beta-OH testosterone levels at 40 uM using testosterone as substrate by HPLC analysis; assay type: ADME
Procedure, shortened: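 Rat liver microsomes, prepared by differential centrifugation, were incubated with testosterone in the absence or presence of compound at 2.5, 5.0, 10.0, 20.0 and 40.0 μM. The 6β-OH testosterone product was quantified by C18 reverse-phase gradient HPLC at 254 nm. Ketoconazole served as positive control. n = 3.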

Rattus norvegicus [12] = assay: AUC(0 to 24 hrs) in Sprague-Dawley rat plasma at 10 mg/kg, po measured after 24 hrs by LC-MS/MS analysis; assay type: ADME, organism-based; parameters: dose 10 mg/kg, time < 24 hr, route oral; details: in vivo
Procedure, shortened: (§3)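 Male Sprague-Dawley rats, n = 3 per group, given drug in Tween-80/ethanol/saline (5:10:85, v/v) at 10 mg/kg p.o. or 5 mg/kg i.v. Retro-orbital blood was taken at 5 min to 24 h, and plasma separated at 900g. Samples were spiked with internal standard, methanol-precipitated and quantified by LC-MS/MS. F = (AUCpo/AUCiv)×(dose iv/dose po)×100%.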

Rattus norvegicus [13] = assay: AUC(0 to 24 hrs) in Sprague-Dawley rat plasma at 5 mg/kg, iv measured after 24 hrs by LC-MS/MS analysis; assay type: ADME, organism-based; parameters: dose 5 mg/kg, time < 24 hr, route intravenous; details: in vivo; procedure, shortened: as §3
Rattus norvegicus [14] = assay: AUC(0 to infinity) in Sprague-Dawley rat plasma at 10 mg/kg, po measured after 24 hrs by LC-MS/MS analysis; assay type: ADME, organism-based; parameters: dose 10 mg/kg, route oral, time infinity; details: in vivo; procedure, shortened: as §3
[15] = Elimination half life in Sprague-Dawley rat plasma at 10 mg/kg, po by LC-MS/MS analysis; assay type: ADME, organism-based; details: read-out: beta t1/2 (converted); procedure, shortened: as §3
[16] = Elimination half life in Sprague-Dawley rat plasma at 5 mg/kg, iv by LC-MS/MS analysis; assay type: ADME, organism-based; details: read-out: beta t1/2 (converted); procedure, shortened: as §3
[17] = Cmax in Sprague-Dawley rat at 10 mg/kg, po measured after 24 hrs by LC-MS/MS analysis; assay type: ADME, organism-based; parameters: dose 10 mg/kg, route oral; details: in vivo; procedure, shortened: as §3
[18] = Plasma clearance in Sprague-Dawley rat at 10 mg/kg, po measured after 24 hrs by LC-MS/MS analysis; assay type: ADME, organism-based; procedure, shortened: as §3
Rattus norvegicus [19] = assay: Effect on plasma clearance of doxorubicin in Sprague-Dawley rat at 5 mg/kg, iv co-administered with doxorubicin measured after 8 hrs by LC-MS/MS analysis; assay type: ADME, organism-based; details: in vivo
Procedure, shortened: (§4)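 Male SD rats received DOX 10 mg/kg i.v. alone or with modulator 5 mg/kg i.v. Orbital blood was taken at 5 min to 8 h. Plasma DOX was measured by LC-MS/MS with DNR (0.5 μg/mL) as internal standard. Mean ± SD, n = 3.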

Rattus norvegicus [20] = assay: Effect on MRT of doxorubicin in Sprague-Dawley rat at 5 mg/kg, iv co-administered with doxorubicin measured after 8 hrs by LC-MS/MS analysis; assay type: ADME, organism-based; details: in vivo; procedure, shortened: as §4
Rattus norvegicus [21] = assay: Effect on half life of doxorubicin in Sprague-Dawley rat at 5 mg/kg, iv co-administered with doxorubicin measured after 8 hrs by LC-MS/MS analysis; assay type: ADME, organism-based; details: in vivo; procedure, shortened: as §4

COc1cc2c(cc1OC)CN(CCc1ccc(Nc3nc(-c4ccncc4)nc4ccccc34)cc1)CC2
viability at 48 h, 1 µM [1]: > 99%
IC50 (K562): 4 µM
EC50 [2]: 57.9 nM
Ratio IC50/EC50 [3]: 75.6
Ratio IC50/EC50 [4]: 241.6
Ratio IC50/EC50 [5]: 1270
inhibition (Homo sapiens [6]): Active
Activity (K562/A02 [7]): inactive
inhibition (Homo sapiens [8]): Active
inhibition (Homo sapiens [9]): Active
Activity (K562/A02 [10]): inactive
inhibition (INH) [11]: Not Active
AUC (Rattus norvegicus [12]): 3130 ng·h/mL
AUC (Rattus norvegicus [13]): 1660 ng·h/mL
AUC (Rattus norvegicus [14]): 3340 ng·h/mL
half-life [15]: 372 min
half-life [16]: 354 min
Cmax [17]: 761 ng/mL
CL/F [18]: 49.9 mL/min/kg
Activity (Rattus norvegicus [19]): Non-Toxic
Activity (Rattus norvegicus [20]): Non-Toxic
Activity (Rattus norvegicus [21]): Non-Toxic
